Data: ChEMBL document CHEMBL1142567, “Inhibition of leukotriene biosynthesis by stilbenoids from Stemona species” (J Nat Prod, 2005)
Calls of active or inactive are those of the source. The calls are words filed in the database; no cut-off is given here.

How the values were obtained:
Type in all cases: functional
[1] = (§1) Ex vivo inhibition of leukotriene formation in calcium ionophore activated human neutrophilic granulocyte at 50 uM by ELISA
Method in brief: (§2)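 Human neutrophil granulocytes carrying 5-LOX activity, isolated by sedimentation rate and lysis tolerance. Cells activated with calcium ionophore, then incubated with test sample and arachidonic acid. Reaction stopped with formic acid and centrifuged. Supernatant diluted 50-fold; LTB4 measured by competitive EIA (18 h, 4 °C; Ellman's development; 412 nm). Samples tested at 50, 25, 10, 5 and 1 µM in duplicate. Inhibition given as percent of control; IC50 by probit-log analysis. Trypan blue viability check.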

[2] = Ex vivo inhibition of leukotriene formation in calcium ionophore activated human neutrophilic granulocyte by ELISA; method in brief: as §2
[3] = species on record: Homo sapiens; assay: as §1; method in brief: as §2
[4] = Ex vivo inhibition of leukotriene formation in calcium ionophore activated human neutrophilic granulocyte at 25 uM by ELISA; method in brief: as §2

Row | SMILES | inhibition at 50 µM [1] | IC50 [2] | Activity [3] | inhibition at 25 µM [4]
1 | Oc1cc(O)cc(CCc2ccccc2)c1 [DIHYDROPINOSYLVIN] | 10% | > 50 µM |  | 
2 | CC[C@@H]1[C@H]2CCCCN3[C@H]2[C@@H](C[C@H]3[C@@H]2C[C@H](C)C(=O)O2)[C@H]2[C@@H]1OC(=O)[C@H]2C [NEOTUBEROSTEMONINE] |  | > 50 µM | inactive | 
3 | Oc1cc(O)cc(/C=C/c2ccccc2)c1 [PINOSYLVIN] |  | 22.7 µM |  | 
4 | Oc1ccc(/C=C/c2cc(O)cc(O)c2)cc1 [RESVERATROL] | < 10% | > 50 µM |  | 
5 | COc1c(O)ccc2c1CCc1cc(O)c(C)c(OC)c1-2 [STEMANTHRENE A] |  | 8.5 µM |  | 
6 | COc1cc2c(c(O)c1C)-c1ccc(O)c(OC)c1CC2 [STEMANTHRENE B] |  |  |  | 100%
7 | COc1c(O)ccc2c1CCc1c(C)c(O)c(C)c(OC)c1-2 [STEMANTHRENE C] |  |  |  | 100%
8 | COc1cc(O)c(C)c2c1-c1ccc(O)c(OC)c1CC2 [STEMANTHRENE D] |  | 4.8 µM |  | 
9 | COc1cc(O)cc(-c2cc3c(O)cccc3o2)c1 [STEMOFURAN B] |  | 23.3 µM |  | 
10 | Cc1c(O)cc(-c2cc3ccccc3o2)cc1O [STEMOFURAN C] | 10% | > 50 µM |  | 
11 | COc1cc(O)c(C)c(-c2cc3c(O)cccc3o2)c1 [STEMOFURAN D] |  | 30.3 µM |  | 
12 | COc1cc(-c2cc3c(O)c(C)ccc3o2)c(C)c(O)c1C [STEMOFURAN G] |  | 3.7 µM |  | 
13 | COc1cc(-c2cc3c(O)cccc3o2)c(C)c(OC)c1C [STEMOFURAN J] |  | 26.3 µM |  | 
14 | COc1ccccc1CCc1cc(O)cc(O)c1 [STILBOSTEMIN A] | < 10% | > 50 µM |  | 
15 | Cc1c(O)cc(CCc2ccccc2)cc1O [STILBOSTEMIN B] | 10% | > 50 µM |  | 
16 | COc1ccccc1CCc1cc(O)c(C)c(O)c1 [STILBOSTEMIN D] | < 10% | > 50 µM |  | 
17 | COc1cc(O)c(C)c(CCc2cccc(O)c2OC)c1 [STILBOSTEMIN F] | < 10% | > 50 µM |  | 
18 | COc1cc(CCc2cccc(O)c2OC)cc(O)c1C [STILBOSTEMIN G] |  | 25.8 µM |  | 
19 | CC[C@@H]1[C@H]2CCCCN3[C@H]2[C@H](C[C@H]3[C@@H]2C[C@H](C)C(=O)O2)[C@@H]2[C@H]1OC(=O)[C@H]2C [TUBEROSTEMONINE] |  | > 50 µM | inactive | 
20 | CC(c1cc2ccccc2s1)N(O)C(N)=O (centres undefined) [ZILEUTON] |  | 10.4 µM |  | 
